Experimental data: publication PMC6957261 (Biochimica et biophysica acta. Biomembranes, 2018)

How the values were obtained:
Assay in all cases: Membrane translocation by confocal microscopy in living LNCaP cells
Type in all cases: cell-based
[1] = molecular target: GFP-tagged PKCθ C1b-C1b chimera (Homo sapiens, UniProt Q04759, A164V/A195M/A196N/A207N/D203T/E161R/E178T/F166N/F167Y/F179L/H177G/I197V/I202Q/I206A/K185R/K199H/K200R/K208L/N184A/N194G/P168K/Q169S/Q189K/Q192A/R191D/S174E/T163K/T165Y/V175H/V180L/Y188L); details: response after 100 nM PMA, compared to wild type
Procedure, shortened: (§1)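 Full-length PKCθ constructs in pEGFP-N1 transfected into LNCaP cells 48 h after plating (RPMI 1640, 10% FBS, 37 °C). After 24 h, PMA is added in phenol red-free DMEM/1% FBS. Live confocal imaging at 488 nm every 30 s. Membrane/cytoplasm mean GFP ratio from 4 μm² regions is normalized to time 0 and read at 5 and 10 min. Three independent experiments, unpaired two-tailed t test.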

GFP-tagged PKCθ/P168K = GFP-tagged PKCθ/P168K (Homo sapiens, UniProt Q04759, P168K); details: PMA, compared to wild type, not statistically significant
Procedure, shortened: as §1

[2] = molecular target: GFP-tagged wild type PKCθ (Homo sapiens, UniProt Q04759)
Procedure, shortened: as §1

GFP-tagged PKCθ ΔC1a = GFP-tagged PKCθ ΔC1a (Homo sapiens, UniProt Q04759, DEL160-209)
Procedure, shortened: as §1

[3] = molecular target: GFP-tagged PKCθ C1a-C1a chimera (Homo sapiens, UniProt Q04759, A256N/A264Q/A278I/D263R/E246S/G249H/G266N/H247V/H271K/K235T/K240P/K261Q/L251F/L252V/L260Y/L280K/M267A/N238F/N268A/N279A/Q274I/R233E/R257K/R272K/S241Q/T250E/T275D/V236A/V269I/Y237T/Y239F)
Procedure, shortened: as §1

GFP-tagged PKCθ/K240P = GFP-tagged PKCθ/K240P (Homo sapiens, UniProt Q04759, K240P); details: 1 μM PMA
Procedure, shortened: as §1

GFP-tagged PKCθ ΔC1b = GFP-tagged PKCθ ΔC1b (Homo sapiens, UniProt Q04759, DEL232-281); details: 100 nM, 1 μM and 10 μM PMA

In the case of `CCCCCCCCCCCCCC(=O)O[C@@H]1[C@@H](C)[C@@]2(O)[C@@H](C=C(CO)C[C@]3(O)C(=O)C(C)=C[C@@H]23)[C@@H]2C(C)(C)[C@]12OC(C)=O` [PMA, phorbol 12-myristate 13-acetate], the “translocation to the plasma membrane (membrane/cytoplasm ratio)” value (shortened to “translocation … (membrane/cytoplasm ratio)”) [1] was “stronger translocation”, the “translocation … (membrane/cytoplasm ratio)” value (GFP-tagged PKCθ/P168K) was “increased translocation” and the “translocation … (membrane/cytoplasm ratio)” value ([2]; 100 nM PMA) was “little response”. For the same molecule, the “translocation … (membrane/cytoplasm ratio)” value ([2]; 1 and 10 μM PMA, 5 and 10 min) was “translocated in a dose dependent manner”, the “enhancement of translocation to the plasma membrane” value (GFP-tagged PKCθ ΔC1a; 100 nM PMA, deletion of C1a versus full length PKCθ) was 5 fold and the “translocation … (membrane/cytoplasm ratio)” value (GFP-tagged PKCθ ΔC1a; PMA, compared to wild type) was “enhanced membrane interaction compared to the wild type”. For the same molecule, the “translocation … (membrane/cytoplasm ratio)” value ([3]; 1 μM PMA) was “no translocation”, the “translocation … (membrane/cytoplasm ratio)” value ([3]; 10 μM PMA) was “very small but statistically significant increase in the translocation” and the “translocation … (membrane/cytoplasm ratio)” value (GFP-tagged PKCθ/K240P) was “modestly decreased translocation”. The “translocation … (membrane/cytoplasm ratio)” value (GFP-tagged PKCθ ΔC1b) was “complete loss of plasma membrane translocation”.
